Measured values: ChEMBL document CHEMBL1126159, “A novel class of enkephalinase inhibitors containing a C-terminal sulfo group” (J Med Chem, 1992)

Experiments:
Neprilysin [1] = biological target: T1, Neprilysin (Rattus norvegicus, UniProt P07861); test: In vitro inhibitory activity against enkephalinase enzyme from rat.
T1 sequence (P07861 whole entry): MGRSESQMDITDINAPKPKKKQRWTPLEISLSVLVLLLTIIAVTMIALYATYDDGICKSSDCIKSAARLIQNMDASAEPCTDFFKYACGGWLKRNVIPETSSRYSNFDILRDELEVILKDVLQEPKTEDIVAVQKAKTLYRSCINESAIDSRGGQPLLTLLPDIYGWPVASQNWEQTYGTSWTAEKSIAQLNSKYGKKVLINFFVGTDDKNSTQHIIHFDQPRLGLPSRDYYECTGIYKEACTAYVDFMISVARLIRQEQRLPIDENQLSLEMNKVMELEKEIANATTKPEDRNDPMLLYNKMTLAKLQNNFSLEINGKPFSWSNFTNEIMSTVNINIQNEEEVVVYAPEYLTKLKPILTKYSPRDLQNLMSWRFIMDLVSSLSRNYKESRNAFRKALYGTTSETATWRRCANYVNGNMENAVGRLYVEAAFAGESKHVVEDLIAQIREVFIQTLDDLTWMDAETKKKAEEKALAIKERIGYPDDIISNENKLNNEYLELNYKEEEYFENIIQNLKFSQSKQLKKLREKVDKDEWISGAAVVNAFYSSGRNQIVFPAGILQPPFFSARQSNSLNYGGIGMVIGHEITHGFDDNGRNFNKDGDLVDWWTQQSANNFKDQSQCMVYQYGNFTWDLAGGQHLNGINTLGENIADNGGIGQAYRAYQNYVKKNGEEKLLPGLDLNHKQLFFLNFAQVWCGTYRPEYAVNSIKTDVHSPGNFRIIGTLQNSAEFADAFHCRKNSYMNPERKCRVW
Method in brief: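 Rat striatal membranes (male Std:Wistar) were solubilized with 1% Triton X-100 in 50 mM Tris-HCl pH 7.7 and fractionated on DEAE-cellulose; the enkephalin dipeptidylcarboxypeptidase fraction served as enzyme. […] Reaction was stopped with 0.2 N HCl, products separated on Porapak Q, and [3H]Tyr-Gly-Gly measured. IC50 by log-probit from 3–4 concentrations, run 2–3 times.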

Neprilysin [2] = biological target: T1, Neprilysin; test: The compound was tested in vitro for its inhibitory activity against Enkephalinase enzyme
Method in brief: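 Rat striatal membranes (male Std:Wistar) were solubilized with 1% Triton X-100 in 50 mM Tris-HCl pH 7.7 and fractionated on DEAE-cellulose; the enkephalin dipeptidylcarboxypeptidase fraction served as enzyme. IC50 by log-probit from 3–4 concentrations, run 2–3 times.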

[3] = biological target: T2, Angiotensin-converting enzyme (Oryctolagus cuniculus, UniProt P12822); test: In vitro inhibitory activity against angiotensin I converting enzyme (ACE) from rabbit lung
T2 sequence (P12822 whole entry): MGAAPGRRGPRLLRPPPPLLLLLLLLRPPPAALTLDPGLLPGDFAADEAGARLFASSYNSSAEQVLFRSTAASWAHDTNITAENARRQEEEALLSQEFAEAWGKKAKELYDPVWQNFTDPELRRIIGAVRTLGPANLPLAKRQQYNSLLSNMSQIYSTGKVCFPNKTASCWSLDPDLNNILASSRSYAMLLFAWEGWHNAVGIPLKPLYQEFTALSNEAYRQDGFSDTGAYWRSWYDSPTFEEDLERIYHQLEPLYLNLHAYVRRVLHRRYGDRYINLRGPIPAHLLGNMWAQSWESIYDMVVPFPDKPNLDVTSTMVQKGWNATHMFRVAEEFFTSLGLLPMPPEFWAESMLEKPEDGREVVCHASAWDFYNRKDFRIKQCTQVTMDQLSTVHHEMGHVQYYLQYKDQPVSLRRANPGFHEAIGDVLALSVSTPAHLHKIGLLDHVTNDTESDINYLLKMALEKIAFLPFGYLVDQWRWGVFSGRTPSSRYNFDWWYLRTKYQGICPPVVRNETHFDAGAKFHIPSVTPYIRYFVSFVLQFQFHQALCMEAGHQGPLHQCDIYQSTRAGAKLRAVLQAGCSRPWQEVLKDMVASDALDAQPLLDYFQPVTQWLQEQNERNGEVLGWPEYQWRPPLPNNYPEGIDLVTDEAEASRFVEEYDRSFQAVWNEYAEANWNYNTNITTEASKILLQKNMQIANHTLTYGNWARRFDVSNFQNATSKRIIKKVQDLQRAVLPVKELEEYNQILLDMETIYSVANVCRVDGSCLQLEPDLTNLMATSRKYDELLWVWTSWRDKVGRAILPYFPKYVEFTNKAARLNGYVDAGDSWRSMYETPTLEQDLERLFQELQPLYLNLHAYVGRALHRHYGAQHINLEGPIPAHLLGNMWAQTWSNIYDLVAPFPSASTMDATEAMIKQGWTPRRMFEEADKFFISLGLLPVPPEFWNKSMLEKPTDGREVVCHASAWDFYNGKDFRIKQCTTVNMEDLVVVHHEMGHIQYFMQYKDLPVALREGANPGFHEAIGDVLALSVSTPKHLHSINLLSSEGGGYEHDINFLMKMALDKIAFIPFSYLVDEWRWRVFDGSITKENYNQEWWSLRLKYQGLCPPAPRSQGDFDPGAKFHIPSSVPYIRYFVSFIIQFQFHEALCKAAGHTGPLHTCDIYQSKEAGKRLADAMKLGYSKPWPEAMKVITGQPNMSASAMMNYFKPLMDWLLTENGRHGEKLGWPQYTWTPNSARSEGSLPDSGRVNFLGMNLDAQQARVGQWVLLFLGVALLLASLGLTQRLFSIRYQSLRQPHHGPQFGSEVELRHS

Mus musculus [4] = test: The compound was tested for administrating the compound intracisternally; type: functional
Method in brief: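 Female ddY mice (18–22 g) received 10 µL aqueous solution intracisternally 1 min before ip phenylbenzoquinone (0.03% in 5% aqueous EtOH, 10 mL/kg). Writhes were counted for 15 min starting 5 min after phenylbenzoquinone. Mice with behavioural change after injection were excluded. More than 50% reduction versus vehicle control counted as effective; ED50 given with 95% confidence limits.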

Mus musculus [5] = test: The compound was tested for administrating the compound intravenously; type: functional; conditions: iv
Method in brief: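 Female ddY mice (18–22 g) were dosed iv 5 min before ip phenylbenzoquinone (0.03% in 5% aqueous EtOH, 10 mL/kg). Writhes were counted for 15 min starting 5 min after phenylbenzoquinone. More than 50% reduction versus vehicle control counted as effective; ED50 given with 95% confidence limits.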

[6] = biological target: T2, Angiotensin-converting enzyme; test: In vitro inhibitory activity against Angiotensin I converting enzyme from rabbit lung
Method in brief: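 Enzyme source was rabbit lung ACE. The inhibition procedure followed an earlier published method.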

For `O=C(Nc1ccccc1S(=O)(=O)O)C(CS)Cc1ccccc1` (stereo unspecified), which IC50 (Neprilysin [1]) is on record?
Its IC50 is 140 nM.

`Cc1ccc(CC(CS)C(=O)Nc2cccc(S(=O)(=O)O)c2)cc1` (stereo unspecified) was tested. Which IC50 (Neprilysin [1]) did it give?
Its IC50 is 2.5 nM.

Which IC50 (Neprilysin [1]) does the source give for `O=C(Nc1ccc(S(=O)(=O)O)cc1)C(CS)CCCc1ccccc1` (stereo unspecified) here?
Its IC50 is 110 nM.

How did the IC50 (Neprilysin [2]) turn out when `O=C(Nc1ccc(S(=O)(=O)O)c2ccccc12)C(CS)Cc1ccccc1` (stereo unspecified) was run?
The IC50 was 7.4 nM.

What about the IC50 [3] of the same compound?
Its IC50 is 37000 nM.

For `O=C(NCc1ccc(S(=O)(=O)O)cc1)C(CS)Cc1ccccc1` (stereo unspecified), which IC50 (Neprilysin [1]) is on record?
The IC50 was 11 nM.

For `O=C(Nc1ccc(S(=O)(=O)O)cc1)C(CS)Cc1cccnc1` (stereo unspecified), which IC50 (Neprilysin [1]) is on record?
Its IC50 is 33 nM.

`COc1ccc(CC(CS)C(=O)NCCS(=O)(=O)O)cc1` (stereo unspecified) was tested. Which IC50 (Neprilysin [1]) did it give?
Its IC50 is 4.4 nM.

Which IC50 (Neprilysin [1]) does the source give for `CC(C)CC(CS)C(=O)Nc1ccc(S(=O)(=O)O)cc1` (stereo unspecified) here?
The IC50 was 0.9 nM.

Which IC50 (Neprilysin [1]) does the source give for `O=C(C(CS)Cc1ccccc1)N(CCS(=O)(=O)O)C1CC1` (stereo unspecified) here?
Its IC50 is 4200 nM.

How did the IC50 (Neprilysin [1]) turn out when `O=C(NCCS(=O)(=O)[O-])[C@H](CS)Cc1ccccc1.[Na+]` was run?
The IC50 was 4.4 nM.

What about the ED50 (Mus musculus [4]) of the same compound?
The ED50 was 17.7 µg mouse-1.

What about the ED50 (Mus musculus [5]) of the same compound?
Its ED50 is 43.3 mg/kg.

And the IC50 [6]?
The IC50 was 740000 nM.

How did the IC50 (Neprilysin [1]) turn out when `CN(C)c1ccc(CC(CS)C(=O)NCCS(=O)(=O)O)cc1` (stereo unspecified) was run?
Its IC50 is 37 nM.

How did the IC50 (Neprilysin [1]) turn out when `CC(NC(=O)C(CS)Cc1ccccc1)S(=O)(=O)O` (stereo unspecified) was run?
Its IC50 is 31 nM.

`O=C(Nc1ccc(S(=O)(=O)O)cc1)C(CS)Cc1ccc([N+](=O)[O-])cc1` (stereo unspecified) was tested. Which IC50 (Neprilysin [2]) did it give?
The IC50 was 14 nM.

With `O=C(NCCCS(=O)(=O)O)C(CS)Cc1ccccc1` (stereo unspecified) as the compound, how does the IC50 (Neprilysin [1]) read?
Its IC50 is 5.4 nM.

Which results are given for `O=C(NCCS(=O)(=O)[O-])C(CS)Cc1ccccc1.[Na+]` (stereo unspecified)?
IC50 (Neprilysin [1]): 1.5 nM; ED50 (Mus musculus [4]): 20 µg mouse-1; ED50 (Mus musculus [5]): 18 mg/kg; IC50 [6]: 720000 nM

Which results are given for `O=C(Nc1cccc(S(=O)(=O)O)c1)C(CS)Cc1ccccc1` (stereo unspecified)?
IC50 (Neprilysin [1]): 0.27 nM; IC50 [6]: 290000 nM

`O=C(Nc1ccc(S(=O)(=O)O)cc1)C(CS)Cc1noc2ccccc12` (stereo unspecified) was tested. Which IC50 (Neprilysin [1]) did it give?
Its IC50 is 12 nM.

With `COc1ccc(CC(CS)C(=O)Nc2ccc(S(=O)(=O)O)cc2)cc1` (stereo unspecified) as the compound, how does the IC50 (Neprilysin [1]) read?
Its IC50 is 3.2 nM.

`O=C(NCCS(=O)(=O)[O-])[C@@H](CS)Cc1ccccc1.[Na+]` was tested. Which IC50 (Neprilysin [1]) did it give?
Its IC50 is 0.82 nM.

And the ED50 (Mus musculus [4])?
The ED50 was 11.8 µg mouse-1.

What about the ED50 (Mus musculus [5]) of the same compound?
Its ED50 is 8.5 mg/kg.

What about the IC50 [6] of the same compound?
Its IC50 is 430000 nM.

How did the IC50 (Neprilysin [1]) turn out when `O=C(Nc1ccc(S(=O)(=O)O)cc1)C(CS)Cc1ccccc1` (stereo unspecified) was run?
Its IC50 is 1.7 nM.

What about the IC50 [6] of the same compound?
Its IC50 is 210000 nM.

How did the IC50 (Neprilysin [1]) turn out when `Cc1ccc(CC(CS)C(=O)NCCS(=O)(=O)O)cc1` (stereo unspecified) was run?
Its IC50 is 3.1 nM.

With `CC(C)CC(NC(=O)C(CS)Cc1ccccc1)S(=O)(=O)O` (stereo unspecified) as the compound, how does the IC50 (Neprilysin [1]) read?
The IC50 was 250 nM.

Which IC50 (Neprilysin [2]) does the source give for `O=C(NCCS(=O)(=O)O)C(CS)Cc1ccc([N+](=O)[O-])cc1` (stereo unspecified) here?
The IC50 was 17 nM.

For `CN(C)c1ccc(CC(CS)C(=O)Nc2ccc(S(=O)(=O)O)cc2)cc1` (stereo unspecified), which IC50 (Neprilysin [1]) is on record?
The IC50 was 14 nM.

Which IC50 (Neprilysin [1]) does the source give for `O=C(Nc1ccc(S(=O)(=O)O)cc1)C(CS)Cc1ccc(-c2ccccc2)cc1` (stereo unspecified) here?
The IC50 was 52 nM.

Which IC50 (Neprilysin [1]) does the source give for `O=C(Nc1ccc(S(=O)(=O)O)cc1)C(CS)Cc1ccc(C(F)(F)F)cc1` (stereo unspecified) here?
The IC50 was 150 nM.

Which results are given for `O=C(NCS(=O)(=O)O)C(CS)Cc1ccccc1` (stereo unspecified)?
IC50 (Neprilysin [1]): 2.2 nM; IC50 [6]: 12000 nM

With `O=C(NCCS(=O)(=O)O)C(CS)CCCc1ccccc1` (stereo unspecified) as the compound, how does the IC50 (Neprilysin [1]) read?
Its IC50 is 11 nM.

For `O=C(Nc1ccc(S(=O)(=O)O)cc1)C(CS)Cc1ccc(F)cc1` (stereo unspecified), which IC50 (Neprilysin [1]) is on record?
The IC50 was 5 nM.

How did the IC50 (Neprilysin [1]) turn out when `O=C(NCCS(=O)(=O)O)C(CS)Cc1cccc2ccccc12` (stereo unspecified) was run?
The IC50 was 8.4 nM.

Which IC50 (Neprilysin [1]) does the source give for `O=C(Nc1ccc(S(=O)(=O)O)cc1)C(CS)Cc1cccc2ccccc12` (stereo unspecified) here?
The IC50 was 34 nM.

`CC(C)CC(CS)C(=O)NCCS(=O)(=O)O` (stereo unspecified) was tested. Which IC50 (Neprilysin [2]) did it give?
The IC50 was 5.2 nM.

With `CC(C)CC(CS)C(=O)Nc1cccc(S(=O)(=O)O)c1` (stereo unspecified) as the compound, how does the IC50 (Neprilysin [1]) read?
Its IC50 is 2.4 nM.

Which ED50 (Mus musculus [4]) does the source give for `O=C(O)CNC(=O)C(CS)Cc1ccccc1` (stereo unspecified) [THIORPHAN] here?
The ED50 was 17 µg mouse-1.

What about the ED50 (Mus musculus [5]) of the same compound?
Its ED50 is 72 mg/kg.

`Cc1ccc(CC(CS)C(=O)Nc2ccc(S(=O)(=O)O)cc2)cc1` (stereo unspecified) was tested. Which IC50 (Neprilysin [1]) did it give?
Its IC50 is 1.1 nM.

`O=C(NCCS(=O)(=O)O)C(CS)Cc1ccc(F)cc1` (stereo unspecified) was tested. Which IC50 (Neprilysin [1]) did it give?
Its IC50 is 3.5 nM.

With `CN(CCS(=O)(=O)O)C(=O)C(CS)Cc1ccccc1` (stereo unspecified) as the compound, how does the IC50 (Neprilysin [1]) read?
Its IC50 is 490 nM.
